# Results as given in ChEMBL document CHEMBL1671716, “Antimicrobial susceptibility patterns for recent clinical isolates of anaerobic bacteria in South Korea” (2010).
# What was measured:
# Bacteroides fragilis [1] = assay: Antimicrobial activity against Bacteroides fragilis after 48 hrs by agar dilution method; type: functional
# Procedure, shortened: (§1)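 MICs on clinical anaerobe isolates by the CLSI agar dilution method. Inoculum of 10^5 CFU applied with a Steers replicator. Plates incubated 48 h at 37°C in an anaerobic chamber.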
# Bacteroides caccae [2] = assay: Antimicrobial activity against Bacteroides caccae after 48 hrs by agar dilution method; type: functional; procedure, shortened: as §1
# [3] = system: Parabacteroides distasonis; assay: Antimicrobial activity against Bacteroides distasonis after 48 hrs by agar dilution method; type: functional; procedure, shortened: as §1
# Phocaeicola vulgatus [4] = assay: Antimicrobial activity against Bacteroides vulgatus after 48 hrs by agar dilution method; type: functional; procedure, shortened: as §1
# Bacteroides fragilis [5] = assay: Antimicrobial activity against Bacteroides fragilis assessed as percent susceptible isolates after 48 hrs by agar dilution method; type: functional
# Bacteroides caccae [6] = assay: Antimicrobial activity against Bacteroides caccae assessed as percent susceptible isolates after 48 hrs by agar dilution method; type: functional
# Bacteroides caccae [7] = assay: Antimicrobial activity against Bacteroides caccae assessed as percent resistant isolates after 48 hrs by agar dilution method; type: functional
# Procedure, shortened: (§2)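 CLSI agar dilution on recent Korean clinical anaerobe isolates. Inoculum 10^5 CFU per spot by replicator. Plates incubated in an anaerobic chamber at 37°C for 48 h. For piperacillin plus tazobactam, tazobactam was held constant at 4 μg/ml. Resistance and susceptibility rates derived from MICs.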
# [8] = system: Parabacteroides distasonis; assay: Antimicrobial activity against Bacteroides distasonis assessed as percent susceptible isolates after 48 hrs by agar dilution method; type: functional
# [9] = system: Parabacteroides distasonis; assay: Antimicrobial activity against Bacteroides distasonis assessed as percent resistant isolates after 48 hrs by agar dilution method; type: functional; procedure, shortened: as §2
# Phocaeicola vulgatus [10] = assay: Antimicrobial activity against Bacteroides vulgatus assessed as percent susceptible isolates after 48 hrs by agar dilution method; type: functional
# Phocaeicola vulgatus [11] = assay: Antimicrobial activity against Bacteroides vulgatus assessed as percent resistant isolates after 48 hrs by agar dilution method; type: functional; procedure, shortened: as §2
# Bacteroides ovatus = assay: Antimicrobial activity against Bacteroides ovatus assessed as percent resistant isolates after 48 hrs by agar dilution method; type: functional; procedure, shortened: as §2
# Prevotella intermedia [12] = assay: Antimicrobial activity against Prevotella intermedia after 48 hrs by agar dilution method; type: functional
# Procedure, shortened: (§3)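 CLSI agar dilution (M11-A7); inoculum 10^5 CFU applied by replicator; plates incubated anaerobically 48 h at 37°C. For piperacillin-tazobactam, tazobactam held constant at 4 μg/ml.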
# Prevotella bivia = assay: Antimicrobial activity against Prevotella bivia after 48 hrs by agar dilution method; type: functional; procedure, shortened: as §3
# Prevotella intermedia [13] = assay: Antimicrobial activity against Prevotella intermedia assessed as percent resistant isolates after 48 hrs by agar dilution method; type: functional; procedure, shortened: as §2
# Prevotella buccae [14] = assay: Antimicrobial activity against Prevotella buccae assessed as percent susceptible isolates after 48 hrs by agar dilution method; type: functional, Segatella buccae; procedure, shortened: as §3
# Prevotella buccae [15] = assay: Antimicrobial activity against Prevotella buccae assessed as percent resistant isolates after 48 hrs by agar dilution method; type: functional, Segatella buccae; procedure, shortened: as §2
# Hoylesella oralis [16] = assay: Antimicrobial activity against Prevotella oralis assessed as percent susceptible isolates after 48 hrs by agar dilution method; type: functional
# Procedure, shortened: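 CLSI agar dilution MIC testing of clinical isolates. 10^5 CFU spotted by replicator, plates incubated 48 h at 37°C in an anaerobic chamber. Susceptibility rates derived from the MICs.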
# Hoylesella oralis [17] = assay: Antimicrobial activity against Prevotella oralis assessed as percent resistant isolates after 48 hrs by agar dilution method; type: functional; procedure, shortened: as §2
# Fusobacterium necrogenes = assay: Antimicrobial activity against Fusobacterium necrogenes after 48 hrs by agar dilution method; type: functional; procedure, shortened: as §3
# Fusobacterium nucleatum = assay: Antimicrobial activity against Fusobacterium nucleatum after 48 hrs by agar dilution method; type: functional; procedure, shortened: as §3
# [18] = system: Peptostreptococcus anaerobius; assay: Antimicrobial activity against Peptostreptococcus anaerobius after 48 hrs by agar dilution method; type: functional; procedure, shortened: as §3
# Parvimonas micra = assay: Antimicrobial activity against Peptostreptococcus micros after 48 hrs by agar dilution method; type: functional; procedure, shortened: as §3
# [19] = system: Peptostreptococcus anaerobius; assay: Antimicrobial activity against Peptostreptococcus anaerobius assessed as percent susceptible isolates after 48 hrs by agar dilution method; type: functional; procedure, shortened: as §2
# Anaerococcus prevotii [20] = assay: Antimicrobial activity against Anaerococcus prevotii after 48 hrs by agar dilution method; type: functional; procedure, shortened: as §1
# Anaerococcus prevotii [21] = assay: Antimicrobial activity against Anaerococcus prevotii assessed as percent susceptible isolates after 48 hrs by agar dilution method; type: functional
# Anaerococcus prevotii [22] = assay: Antimicrobial activity against Anaerococcus prevotii assessed as percent resistant isolates after 48 hrs by agar dilution method; type: functional; procedure, shortened: as §2
# [23] = system: Peptoniphilus asaccharolyticus; assay: Antimicrobial activity against Peptoniphilus asaccharolyticus assessed as percent susceptible isolates after 48 hrs by agar dilution method; type: functional; procedure, shortened: as §3
# Finegoldia magna [24] = assay: Antimicrobial activity against Finegoldia magna after 48 hrs by agar dilution method; type: functional; procedure, shortened: as §3
# Finegoldia magna [25] = assay: Antimicrobial activity against Finegoldia magna assessed as percent susceptible isolates after 48 hrs by agar dilution method; type: functional; procedure, shortened: as §3
# Finegoldia magna [26] = assay: Antimicrobial activity against Finegoldia magna assessed as percent resistant isolates after 48 hrs by agar dilution method; type: functional; procedure, shortened: as §2
# Clostridioides difficile [27] = assay: Antimicrobial activity against Clostridium difficile assessed as percent susceptible isolates after 48 hrs by agar dilution method; type: functional
# Clostridioides difficile [28] = assay: Antimicrobial activity against Clostridium difficile assessed as percent resistant isolates after 48 hrs by agar dilution method; type: functional
# Schaalia odontolytica [29] = assay: Antimicrobial activity against Actinomyces odontolyticus after 48 hrs by agar dilution method; type: functional; procedure, shortened: as §1
# Schaalia odontolytica [30] = assay: Antimicrobial activity against Actinomyces odontolyticus assessed as percent resistant isolates after 48 hrs by agar dilution method; type: functional; procedure, shortened: as §2
# Actinomyces israelii [31] = assay: Antimicrobial activity against Actinomyces israelii after 48 hrs by agar dilution method; type: functional; procedure, shortened: as §1
# Actinomyces israelii [32] = assay: Antimicrobial activity against Actinomyces israelii assessed as percent resistant isolates after 48 hrs by agar dilution method; type: functional; procedure, shortened: as §2
# Schaalia meyeri = assay: Antimicrobial activity against Actinomyces meyeri after 48 hrs by agar dilution method; type: functional; procedure, shortened: as §1
# Actinomyces naeslundii [33] = assay: Antimicrobial activity against Actinomyces naeslundii after 48 hrs by agar dilution method; type: functional; procedure, shortened: as §1
# Actinomyces naeslundii [34] = assay: Antimicrobial activity against Actinomyces naeslundii assessed as percent resistant isolates after 48 hrs by agar dilution method; type: functional; procedure, shortened: as §2
# [35] = system: Bifidobacterium adolescentis; assay: Antimicrobial activity against Bifidobacterium adolescentis after 48 hrs by agar dilution method; type: functional; procedure, shortened: as §1
# [36] = system: Bifidobacterium adolescentis; assay: Antimicrobial activity against Bifidobacterium adolescentis assessed as percent susceptible isolates after 48 hrs by agar dilution method; type: functional
# [37] = system: Bifidobacterium adolescentis; assay: Antimicrobial activity against Bifidobacterium adolescentis assessed as percent resistant isolates after 48 hrs by agar dilution method; type: functional; procedure, shortened: as §2
# Bifidobacterium sp. [38] = assay: Antimicrobial activity against Bifidobacterium sp. after 48 hrs by agar dilution method; type: functional; procedure, shortened: as §1
# Bifidobacterium sp. [39] = assay: Antimicrobial activity against Bifidobacterium sp. assessed as percent susceptible isolates after 48 hrs by agar dilution method; type: functional; procedure, shortened: as §3
# Bifidobacterium sp. [40] = assay: Antimicrobial activity against Bifidobacterium sp. assessed as percent resistant isolates after 48 hrs by agar dilution method; type: functional; procedure, shortened: as §2
# Eubacterium sp. [41] = assay: Antimicrobial activity against Eubacterium sp. assessed as percent susceptible isolates after 48 hrs by agar dilution method; type: functional; procedure, shortened: as §3
# Eubacterium sp. [42] = assay: Antimicrobial activity against Eubacterium sp. assessed as percent resistant isolates after 48 hrs by agar dilution method; type: functional; procedure, shortened: as §2
structure (smiles),measurement,setting,value
C[C@@H](O)[C@H]1C(=O)N2C(C(=O)O)=C(SCCNC=N)C[C@H]12 [IMIPENEM ANHYDROUS],MIC50,Bacteroides fragilis [1],0.125 µg/mL
same,MIC90,Bacteroides fragilis [1],1 µg/mL
same,MIC50,Bacteroides caccae [2],0.5 µg/mL
same,MIC90,Bacteroides caccae [2],4 µg/mL
same,MIC50,[3],0.5 µg/mL
same,MIC90,[3],4 µg/mL
same,MIC50,Phocaeicola vulgatus [4],0.5 µg/mL
same,MIC90,Phocaeicola vulgatus [4],4 µg/mL
same,Activity,Bacteroides fragilis [5],98%
same,Activity,Bacteroides caccae [6],95%
same,Activity,Bacteroides caccae [7],4%
same,Activity,[8],95%
same,Activity,[9],4%
same,Activity,Phocaeicola vulgatus [10],95%
same,Activity,Phocaeicola vulgatus [11],4%
same,Activity,Bacteroides ovatus,4%
same,MIC,Prevotella intermedia [12],0.02 µg/mL
same,MIC50,Prevotella intermedia [12],0.03 µg/mL
same,MIC90,Prevotella intermedia [12],0.06 µg/mL
same,MIC50,Prevotella bivia,0.06 µg/mL
same,MIC90,Prevotella bivia,0.5 µg/mL
same,Activity,Prevotella intermedia [13],0%
same,Activity,Prevotella buccae [14],100%
same,Activity,Prevotella buccae [15],0%
same,Activity,Hoylesella oralis [16],100%
same,Activity,Hoylesella oralis [17],0%
same,MIC,Fusobacterium necrogenes,0.02 µg/mL
same,MIC,Fusobacterium nucleatum,0.02 µg/mL
same,MIC50,[18],0.125 µg/mL
same,MIC90,[18],2 µg/mL
same,MIC50,Parvimonas micra,0.125 µg/mL
same,MIC90,Parvimonas micra,2 µg/mL
same,Activity,[19],100%
same,MIC50,Anaerococcus prevotii [20],0.06 µg/mL
same,MIC90,Anaerococcus prevotii [20],0.25 µg/mL
same,Activity,Anaerococcus prevotii [21],100%
same,Activity,Anaerococcus prevotii [22],0%
same,Activity,[23],100%
same,MIC50,Finegoldia magna [24],0.06 µg/mL
same,MIC90,Finegoldia magna [24],0.125 µg/mL
same,Activity,Finegoldia magna [25],100%
same,Activity,Finegoldia magna [26],0%
same,Activity,Clostridioides difficile [27],58%
same,Activity,Clostridioides difficile [28],8%
same,MIC50,Schaalia odontolytica [29],0.06 µg/mL
same,MIC90,Schaalia odontolytica [29],0.5 µg/mL
same,Activity,Schaalia odontolytica [30],0%
same,MIC50,Actinomyces israelii [31],0.06 µg/mL
same,MIC90,Actinomyces israelii [31],0.5 µg/mL
same,Activity,Actinomyces israelii [32],0%
same,MIC50,Schaalia meyeri,0.06 µg/mL
same,MIC90,Schaalia meyeri,0.5 µg/mL
same,MIC50,Actinomyces naeslundii [33],0.06 µg/mL
same,MIC90,Actinomyces naeslundii [33],0.5 µg/mL
same,Activity,Actinomyces naeslundii [34],0%
same,MIC50,[35],0.06 µg/mL
same,MIC90,[35],0.5 µg/mL
same,Activity,[36],100%
same,Activity,[37],15%
same,MIC50,Bifidobacterium sp. [38],0.06 µg/mL
same,MIC90,Bifidobacterium sp. [38],0.5 µg/mL
same,Activity,Bifidobacterium sp. [39],100%
same,Activity,Bifidobacterium sp. [40],0%
same,Activity,Eubacterium sp. [41],100%
same,Activity,Eubacterium sp. [42],0%
